Laboratory results reported in ChEMBL document CHEMBL5724801, “EUbOPEN Chemogenomics Library - Multiplex” (2024).
Several values for one entry are separate records, joined by “and”; a condition that tells them apart may be missing. Equal values may be shown once.

Test system: U2OS
Test: Multiplex assay against U2OS
Format: toxicity, cell-based
Details: human
Method in brief: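 Cells stained live at seeding with Hoechst33342, BioTracker Green Microtubule Cytoskeleton Dye, MitoTracker Red and Annexin V Alexa Fluor 680 were imaged on a CQ1 microscope at 37°C and 5% CO2 after compound addition. Their classification by CellPathfinder machine-learning gating ran from Hoechst high-intensity objects versus normal cells, to healthy, pyknosed or fragmented nuclei among normal cells, to mitotic or apoptotic among pyknosed cells. Tubulin, mitochondrial-mass and membrane-permeability phenotypes are per cents of healthy-nucleus cells.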

[1] = 12 h, 1 µM, compound concentration 1 uM
[2] = 12 h, 10 µM, compound concentration 10 uM
[3] = 24 h, 1 µM, compound concentration 1 uM
[4] = 24 h, 10 µM, compound concentration 10 uM
[5] = 48 h, 1 µM, compound concentration 1 uM
[6] = 48 h, 10 µM, compound concentration 10 uM

S=c1[nH]nc(-c2cccs2)n1-c1ccccc1
Population Apoptotic (%) [1]: 50% and 31.82% | Population Fragmented Nuclei (%) [1]: 2.88% and 1.49% | Population Healthy Nuclei (%) [1]: 87.7% and 82.09% | Population Hoechst High Intensity Objects (%) [1]: 0% | Population Membrane Permeable-Phenotype (%) [1]: 0% and 3.64% | Population Mitochondria Different-Phenotype (%) [1]: 0.3% and 2.73% | Population Mitotic Cells (%) [1]: 50% and 68.18% | Population Normal (%) [1]: 100% | Population Pyknosed Nuclei (%) [1]: 9.42% and 16.42% | Population Tubulin-Different-Phenotype (%) [1]: 0.3% and 0% | Total Cell Count [1]: 382 and 134 | Population Apoptotic (%) [2]: 41.82% and 31.25% | Population Fragmented Nuclei (%) [2]: 1.86% and 4.61% | Population Healthy Nuclei (%) [2]: 83.55% and 84.87% | Population Hoechst High Intensity Objects (%) [2]: 0% | Population Membrane Permeable-Phenotype (%) [2]: 0.32% and 5.43% | Population Mitochondria Different-Phenotype (%) [2]: 0.32% and 5.43% | Population Mitotic Cells (%) [2]: 58.18% and 68.75% | Population Normal (%) [2]: 100% | Population Pyknosed Nuclei (%) [2]: 14.59% and 10.53% | Population Tubulin-Different-Phenotype (%) [2]: 0.63% and 0% | Total Cell Count [2]: 377 and 152 | Population Apoptotic (%) [3]: 38.78% and 38.46% | Population Fragmented Nuclei (%) [3]: 1.97% and 1.6% | Population Healthy Nuclei (%) [3]: 88.36% and 84.57% | Population Hoechst High Intensity Objects (%) [3]: 0.2% and 0% | Population Membrane Permeable-Phenotype (%) [3]: 0.22% and 3.14% | Population Mitochondria Different-Phenotype (%) [3]: 0.22% and 3.14% | Population Mitotic Cells (%) [3]: 61.22% and 61.54% | Population Normal (%) [3]: 99.8% and 100% | Population Pyknosed Nuclei (%) [3]: 9.66% and 13.83% | Population Tubulin-Different-Phenotype (%) [3]: 0.89% and 0% | Total Cell Count [3]: 508 and 188 | Population Apoptotic (%) [4]: 38.46% and 40% | Population Fragmented Nuclei (%) [4]: 2.57% and 1.6% | Population Healthy Nuclei (%) [4]: 87.15% and 87.77% | Population Hoechst High Intensity Objects (%) [4]: 0% | Population Membrane Permeable-Phenotype (%) [4]: 0.91% and 5.45% | Population Mitochondria Different-Phenotype (%) [4]: 0.23% and 3.03% | Population Mitotic Cells (%) [4]: 61.54% and 60% | Population Normal (%) [4]: 100% | Population Pyknosed Nuclei (%) [4]: 10.28% and 10.64% | Population Tubulin-Different-Phenotype (%) [4]: 0.91% and 1.21% | Total Cell Count [4]: 506 and 188 | Population Apoptotic (%) [5]: 48.15% and 60% | Population Fragmented Nuclei (%) [5]: 1.9% and 2.52% | Population Healthy Nuclei (%) [5]: 90.4% and 84.91% | Population Hoechst High Intensity Objects (%) [5]: 0.09% and 0% | Population Membrane Permeable-Phenotype (%) [5]: 0.84% and 0.74% | Population Mitochondria Different-Phenotype (%) [5]: 0% and 3.7% | Population Mitotic Cells (%) [5]: 51.85% and 40% | Population Normal (%) [5]: 99.91% and 100% | Population Pyknosed Nuclei (%) [5]: 7.7% and 12.58% | Population Tubulin-Different-Phenotype (%) [5]: 0.63% and 0% | Population Apoptotic (%) [6]: 25.3% and 58.62% | Population Fragmented Nuclei (%) [6]: 3.4% and 3.18% | Population Healthy Nuclei (%) [6]: 88.05% and 87.58% | Population Hoechst High Intensity Objects (%) [6]: 0% | Population Membrane Permeable-Phenotype (%) [6]: 1.29% and 2.18% | Population Mitochondria Different-Phenotype (%) [6]: 0.12% and 3.27% | Population Mitotic Cells (%) [6]: 74.7% and 41.38% | Population Normal (%) [6]: 100% | Population Pyknosed Nuclei (%) [6]: 8.55% and 9.24% | Population Tubulin-Different-Phenotype (%) [6]: 0.94% and 0%

O=C1N=C(NCc2cccs2)S/C1=C\c1ccc2ncccc2c1
Population Apoptotic (%) [1]: 36.36% and 33.33% | Population Fragmented Nuclei (%) [1]: 2.87% and 8.81% | Population Healthy Nuclei (%) [1]: 87.42% and 78.76% | Population Hoechst High Intensity Objects (%) [1]: 0% | Population Membrane Permeable-Phenotype (%) [1]: 0.51% and 3.95% | Population Mitotic Cells (%) [1]: 63.64% and 66.67% | Population Normal (%) [1]: 100% | Population Pyknosed Nuclei (%) [1]: 9.71% and 12.44% | Population Tubulin-Different-Phenotype (%) [1]: 1.01% and 1.97% | Total Cell Count [1]: 453 and 193 | Population Apoptotic (%) [2]: 55% and 44% | Population Fragmented Nuclei (%) [2]: 1.99% and 5.59% | Population Healthy Nuclei (%) [2]: 91.39% and 78.88% | Population Hoechst High Intensity Objects (%) [2]: 0% | Population Membrane Permeable-Phenotype (%) [2]: 16.67% and 19.69% | Population Mitotic Cells (%) [2]: 45% and 56% | Population Normal (%) [2]: 100% | Population Pyknosed Nuclei (%) [2]: 6.62% and 15.53% | Population Tubulin-Different-Phenotype (%) [2]: 18.48% and 14.96% | Total Cell Count [2]: 302 and 161 | Population Apoptotic (%) [3]: 37.5% and 40.54% | Population Fragmented Nuclei (%) [3]: 1.66% and 6.39% | Population Healthy Nuclei (%) [3]: 87.71% and 79.7% | Population Hoechst High Intensity Objects (%) [3]: 0% | Population Membrane Permeable-Phenotype (%) [3]: 0.95% and 5.19% | Population Mitochondria Different-Phenotype (%) [3]: 0.19% and 9.91% | Population Mitotic Cells (%) [3]: 62.5% and 59.46% | Population Normal (%) [3]: 100% | Population Pyknosed Nuclei (%) [3]: 10.63% and 13.91% | Population Tubulin-Different-Phenotype (%) [3]: 0.38% and 1.42% | Total Cell Count [3]: 602 and 266 | Population Apoptotic (%) [4]: 68.42% | Population Fragmented Nuclei (%) [4]: 4.38% and 8.12% | Population Healthy Nuclei (%) [4]: 76.43% and 68.12% | Population Hoechst High Intensity Objects (%) [4]: 0% | Population Membrane Permeable-Phenotype (%) [4]: 10.57% and 12.84% | Population Mitotic Cells (%) [4]: 31.58% | Population Normal (%) [4]: 100% | Population Pyknosed Nuclei (%) [4]: 19.19% and 23.75% | Population Tubulin-Different-Phenotype (%) [4]: 13.66% and 9.17% | Total Cell Count [4]: 297 and 160 | Population Apoptotic (%) [5]: 47.06% and 45.1% | Population Fragmented Nuclei (%) [5]: 4.77% and 4% | Population Healthy Nuclei (%) [5]: 86.23% and 84% | Population Hoechst High Intensity Objects (%) [5]: 0.09% and 0% | Population Membrane Permeable-Phenotype (%) [5]: 0.92% and 1.96% | Population Mitochondria Different-Phenotype (%) [5]: 0.1% and 4.48% | Population Mitotic Cells (%) [5]: 52.94% and 54.9% | Population Normal (%) [5]: 99.91% and 100% | Population Pyknosed Nuclei (%) [5]: 9% and 12% | Population Tubulin-Different-Phenotype (%) [5]: 0.82% and 0.28% | Total Cell Count [5]: 1134 and 425 | Population Apoptotic (%) [6]: 81.63% and 92.42% | Population Fragmented Nuclei (%) [6]: 10.65% and 9.25% | Population Healthy Nuclei (%) [6]: 57.74% and 52.6% | Population Hoechst High Intensity Objects (%) [6]: 0% | Population Membrane Permeable-Phenotype (%) [6]: 3.91% and 5.49% | Population Mitotic Cells (%) [6]: 18.37% and 7.58% | Population Normal (%) [6]: 100% | Population Pyknosed Nuclei (%) [6]: 31.61% and 38.15% | Total Cell Count [6]: 310 and 173

CCN1CCN(Cc2ccc(Nc3ncc(F)c(-c4cc(F)c5nc(C)n(C(C)C)c5c4)n3)nc2)CC1.CS(=O)(=O)O
Population Apoptotic (%) [1]: 40% and 33.33% | Population Fragmented Nuclei (%) [1]: 3.09% and 3.21% | Population Healthy Nuclei (%) [1]: 86.11% and 81.41% | Population Hoechst High Intensity Objects (%) [1]: 0% and 0.64% | Population Membrane Permeable-Phenotype (%) [1]: 3.23% and 10.24% | Population Mitotic Cells (%) [1]: 60% and 66.67% | Population Normal (%) [1]: 100% and 99.36% | Population Pyknosed Nuclei (%) [1]: 10.8% and 15.38% | Population Tubulin-Different-Phenotype (%) [1]: 6.09% and 6.3% | Total Cell Count [1]: 324 and 157 | Population Apoptotic (%) [2]: 43.96% and 38.67% | Population Fragmented Nuclei (%) [2]: 4.12% and 4.26% | Population Healthy Nuclei (%) [2]: 70.88% and 42.55% | Population Hoechst High Intensity Objects (%) [2]: 0% | Population Membrane Permeable-Phenotype (%) [2]: 56.98% and 48.33% | Population Mitotic Cells (%) [2]: 56.04% and 61.33% | Population Normal (%) [2]: 100% | Population Pyknosed Nuclei (%) [2]: 25% and 53.19% | Population Tubulin-Different-Phenotype (%) [2]: 92.64% and 93.33% | Total Cell Count [2]: 364 and 141 | Population Apoptotic (%) [3]: 36.67% and 46.88% | Population Fragmented Nuclei (%) [3]: 2.68% and 4.65% | Population Healthy Nuclei (%) [3]: 82.68% and 76.74% | Population Hoechst High Intensity Objects (%) [3]: 0% | Population Membrane Permeable-Phenotype (%) [3]: 3.54% and 6.06% | Population Mitotic Cells (%) [3]: 63.33% and 53.12% | Population Normal (%) [3]: 100% | Population Pyknosed Nuclei (%) [3]: 14.63% and 18.6% | Population Tubulin-Different-Phenotype (%) [3]: 7.67% and 9.85% | Total Cell Count [3]: 410 and 172 | Population Apoptotic (%) [4]: 48.89% and 41.41% | Population Fragmented Nuclei (%) [4]: 5.44% and 6.04% | Population Healthy Nuclei (%) [4]: 59.59% and 27.52% | Population Hoechst High Intensity Objects (%) [4]: 0% | Population Membrane Permeable-Phenotype (%) [4]: 31.3% and 21.95% | Population Mitotic Cells (%) [4]: 51.11% and 58.59% | Population Normal (%) [4]: 100% | Population Pyknosed Nuclei (%) [4]: 34.97% and 66.44% | Population Tubulin-Different-Phenotype (%) [4]: 66.09% and 65.85% | Total Cell Count [4]: 386 and 149 | Population Apoptotic (%) [5]: 47.62% and 37.14% | Population Fragmented Nuclei (%) [5]: 4.31% and 6.15% | Population Healthy Nuclei (%) [5]: 83.37% and 75.9% | Population Hoechst High Intensity Objects (%) [5]: 0% | Population Membrane Permeable-Phenotype (%) [5]: 2.58% and 6.08% | Population Mitotic Cells (%) [5]: 52.38% and 62.86% | Population Normal (%) [5]: 100% | Population Pyknosed Nuclei (%) [5]: 12.33% and 17.95% | Population Tubulin-Different-Phenotype (%) [5]: 8.92% and 12.84% | Total Cell Count [5]: 511 and 195 | Population Apoptotic (%) [6]: 65% and 80.18% | Population Fragmented Nuclei (%) [6]: 3.14% and 4.64% | Population Healthy Nuclei (%) [6]: 34% and 21.85% | Population Hoechst High Intensity Objects (%) [6]: 0% and 0.66% | Population Membrane Permeable-Phenotype (%) [6]: 9.09% | Population Mitotic Cells (%) [6]: 35% and 19.82% | Population Normal (%) [6]: 100% and 99.34% | Population Pyknosed Nuclei (%) [6]: 62.86% and 73.51% | Population Tubulin-Different-Phenotype (%) [6]: 68.91% and 27.27% | Total Cell Count [6]: 350 and 152
